“Also recorded” adds a separate entry of the source.
Assays:
[1] = system: tightly synchronized P. falciparum Dd2 cells; experiment: developmental stage-specific action; format: cell-based, Plasmodium falciparum
In short: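 Tightly synchronized Dd2 cultures are treated with 1.25 μM test compound at 6, 18, 30 or 42 HPI, with 0.1% DMSO-treated infected RBCs as negative control and DHA and atovaquone as positive controls. Every 12 h, Giemsa-stained smears are read. Flow cytometry samples are fixed in 4% paraformaldehyde/0.0075% glutaraldehyde, permeabilized with 0.25% Triton X-100, RNase-treated (50 μg/mL) and YOYO-1 stained; parasitemia is taken by flow cytometry.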

[2] = system: P. falciparum Dd2 cultures; experiment: kinetic kill experiments; format: cell-based, Plasmodium falciparum; details: for EC50: Plasmodium falciparum, DD2, read-out: 5 × EC50
In short: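 Asynchronous Dd2 cultures are exposed to test compound for 6, 12, 24 or 48 h at 0.15% DMSO, then washed three times in RPMI and resuspended in culture medium. Parasite growth is monitored daily for 96 h. DHA (50 nM) and atovaquone (6.6 nM) serve as controls.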

chemical stability = format: physicochemical
[3] = system: HepG2 (liver hepatocellular carcinoma) cells; experiment: HepG2; format: cell-based, human; details: for selectivity index (SI): HepG2 EC50/EC50 Dd2 cells; for EC50: Homo sapiens, HepG2, read-out: EC50 HepG2
In short: (§1)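 Dose–response EC50 values, each from three or more independent experiments. Dd2 and 3D7 runs use chloroquine as comparator. The selectivity index is calculated as HepG2 EC50 divided by Dd2 EC50.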

solubility = format: physicochemical
In short: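 DMSO solubility is tested up to 100 mM, the highest concentration tested. For aqueous solubility, PBS is slowly titrated into 10 mM DMSO stock to give 100 μM, the highest concentration tested. Clarity is checked visually against a PBS standard at room temperature over 24 h.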

[4] = system: wild-type P. falciparum 3D7 cells; experiment: dose–response assay against 3D7 cells; format: cell-based; details: Plasmodium falciparum, 3D7, read-out: EC50 3D7
In short: as §1

[5] = system: chloroquine-resistant P. falciparum Dd2 parasites; experiment: SYBR Green I dose–response assay against Dd2 parasites; format: cell-based; details: Plasmodium falciparum, DD2, read-out: EC50 Dd2, chloroquine-resistant P. falciparum Dd2, three or more independent experiments
In short: as §1

CC[C@@]12C=C(C(=O)OC)n3c(c(c4ccccc43)CCN(C(=O)c3ccccn3)CCC1)[C@@H]2c1ccc(O)cc1 [Compound 30, methyl (11S,19S)-11-ethyl-19-(4-hydroxyphenyl)-15-(pyridine-2-carbonyl)-8,15-diazatetracyclo[9.6.2.0^2,7.0^8,18]nonadeca-1(18),2(7),3,5,9-pentaene-9-carboxylate]
parasitemia (flow cytometry) ([1]; Dd2 cells treated at 6, 18 and 30 HPI, 5 x EC50): remarkable decrease in parasitemia | effect on maturation when treated at 42 HPI ([1]; Dd2 cells treated at 42 HPI, 5 x EC50): did not inhibit maturation | stage-specific activity ([1]; synchronized Dd2, 5 x EC50 (1.25 μM), treated at 6, 18, 30 and 42 HPI): prevents exit on the parasite from the schizont stage; also recorded: arrested at the late schizont stage; also recorded: do not advance beyond the late schizont stage; also recorded: act specifically on the trophozoite/schizont stage | effect after 24 h treatment ([2]; 5× EC50, 24 h treatment, based on the 96 h time point): reduces parasitemia | effect after 48 h treatment ([2]; 5× EC50, 48 h treatment): more dramatic parasitocidal effect | kill rate ([2]; Dd2 cultures, 5 × EC50, treatment time required to kill): >24 h | chemical stability in acidified PBS (chemical stability; 100 μM, PBS pH 2.0 (1.95), 24 h room temperature then 24 h 37 °C, TLC and NMR): no compound breakdown; also recorded: no degradation | chemical stability in PBS pH 7.4 (chemical stability; 100 μM, PBS pH 7.4, 24 h room temperature then 24 h 37 °C, TLC and NMR): no compound breakdown; also recorded: no degradation | chemical stability during NMR experiments (chemical stability; 100 °C for multiple hours): without showing compound breakdown | selectivity index (SI) [3]: >100 | EC50 [3]: > 25000 nM | solubility at 24 h (solubility; PBS buffer, aqueous buffer, kinetic from dmso stock): ≥ 0.1 mM | solubility (solubility; biological grade DMSO, organic solvent or mixture): ≥ 100 mM | EC50 [4]: 1190 ± 250 nM | EC50 [5]: 250 ± 4 nM

CC[C@@]12C=C(C(=O)OC)n3c(c(c4ccccc43)CCN(C(=O)c3cncc(Br)c3)CCC1)[C@@H]2c1ccc(O)cc1 [Compound 33, methyl (11S,19S)-15-(5-bromopyridine-3-carbonyl)-11-ethyl-19-(4-hydroxyphenyl)-8,15-diazatetracyclo[9.6.2.0^2,7.0^8,18]nonadeca-1(18),2(7),3,5,9-pentaene-9-carboxylate]
selectivity index (SI) [3]: >38 | EC50 [3]: > 25000 nM | EC50 [4]: 1700 ± 320 nM | EC50 [5]: 650 ± 9 nM

C[C@H]1[C@@H](O)O[C@@H]2O[C@@]3(C)CC[C@H]4[C@H](C)CC[C@@H]1[C@@]24OO3 [Dihydroartemisinin (DHA), Dihydroartemisinin, reference compound]
EC50 [2]: 50 nM

O=C1C(O)=C([C@H]2CC[C@H](c3ccc(Cl)cc3)CC2)C(=O)c2ccccc21 [atovaquone, reference compound]
EC50 [2]: 6.6 nM

— publication PMC8359148 (ACS Omega, 2021)
